Assay results from ChEMBL document CHEMBL4145448, “Broad activity of diphenyleneiodonium analogues against Mycobacterium tuberculosis, malaria parasites and bacterial pathogens” (Eur J Med Chem, 2018).

How the values were obtained:
[1] = tested on: Escherichia coli; assay: Antibacterial activity against Escherichia coli N2381 after 18 hrs by broth microdilution method; assay type: functional; details: N2381, 18 h
Outline: (§1)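 Broth microdilution per CLSI in cation-adjusted Mueller-Hinton broth. 100 µL inoculum (~10^6 cfu/mL in CaMHB) mixed with 100 µL CaMHB containing compound, 0 to 128 µM. Incubated 18 h at 37 °C. MIC taken as the lowest concentration with no visible growth. Polymyxin B served as positive control. Isolates were stored at -80 °C in tryptone soy broth with 20% glycerol.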

[2] = tested on: Plasmodium falciparum; assay: Growth inhibition of CQ-sensitive GFP-fused Plasmodium falciparum D10 after 90 hrs by ethidium bromide staining based flow cytometry; assay type: functional, organism-based; details: D10, 90 h
Outline: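 Parasites cultured in human O+ erythrocytes in RPMI-HEPES pH 7.4 with hypoxanthine, NaHCO3, gentamicin and 0.5% Albumax II under 1% O2/4% CO2 at 37 °C. Synchronised to rings with heparin plus sorbitol. Set up at 1% parasitaemia and 1% haematocrit with 10x compound added. Cultured 90 h to next-cycle trophozoites. Stained with 10 µg/mL ethidium bromide for 1 h, washed, parasitaemia counted by flow cytometry with GFP gating.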

[3] = Selectivity index, ratio of CC50 for human HepG2 cells in presence of 1% FBS to MIC for Acinetobacter baumannii isolate 246-01-C; assay type: toxicity; details: read-out: Selectivity Index
[4] = tested on: Klebsiella pneumoniae; assay: Antibacterial activity against Klebsiella pneumoniae ATCC 13883 after 18 hrs by broth microdilution method; assay type: functional; details: ATCC 13883, 18 h; outline: as §1
[5] = tested on: Escherichia coli; assay: Antibacterial activity against Escherichia coli N11281 after 18 hrs by broth microdilution method; assay type: functional; details: N11281, 18 h; outline: as §1
[6] = tested on: Pseudomonas aeruginosa; assay: Antibacterial activity against Pseudomonas aeruginosa isolate 19147nm after 18 hrs by broth microdilution method; assay type: functional; outline: as §1
[7] = tested on: Pseudomonas aeruginosa; assay: Antibacterial activity against Pseudomonas aeruginosa ATCC 27853 after 18 hrs by broth microdilution method; assay type: functional; details: ATCC 27853, 18 h; outline: as §1
[8] = tested on: Pseudomonas aeruginosa; assay: Antibacterial activity against Pseudomonas aeruginosa isolate 18878B klon 1 after 18 hrs by broth microdilution method; assay type: functional; details: isolate 18878B klon 1, 18 h; outline: as §1
[9] = tested on: Acinetobacter baumannii; assay: Antibacterial activity against Acinetobacter baumannii isolate 246-01-C after 18 hrs by broth microdilution method; assay type: functional; outline: as §1
[10] = tested on: Pseudomonas aeruginosa; assay: Antibacterial activity against Pseudomonas aeruginosa QLD PSA 1 after 18 hrs by broth microdilution method; assay type: functional; details: QLD PSA 1, 18 h; outline: as §1
[11] = Selectivity index, ratio of CC50 for human HepG2 cells in presence of 1% FBS to MIC for Pseudomonas aeruginosa ATCC 27853; assay type: toxicity; details: read-out: Selectivity Index
Outline: (§2)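 Selectivity index is CC50 (1% FBS) divided by MIC. […] They then got compound at 300 to 0.14 µM (3-fold steps) for 24 h at 37 °C, 5% CO2. Resazurin (10 µM, 2 h) was read at ex/em 560/590 in duplicate wells. For MIC, CLSI broth microdilution was run in CaMHB with ~10^6 cfu/mL inoculum and 0–128 µM compound.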

[12] = Selectivity index, ratio of CC50 for human HepG2 cells in presence of 1% FBS to MIC for Pseudomonas aeruginosa isolate M146201; assay type: toxicity; details: read-out: Selectivity Index; outline: as §2
[13] = tested on: Enterococcus faecium; assay: Antibacterial activity against vancomycin-resistant Enterococcus faecium ATCC 700221 after 18 hrs by broth microdilution method; assay type: functional; details: ATCC 700221, 18 h; outline: as §1
[14] = tested on: Escherichia coli; assay: Antibacterial activity against Escherichia coli N4149 after 18 hrs by broth microdilution method; assay type: functional; details: N4149, 18 h; outline: as §1
[15] = Selectivity index, ratio of CC50 for human HepG2 cells in presence of 1% FBS to IC50 for CQ-sensitive GFP-fused Plasmodium falciparum D10; assay type: toxicity; details: read-out: Ratio IC50
[16] = Selectivity index, ratio of CC50 for human HepG2 cells in presence of 1% FBS to MIC for Pseudomonas aeruginosa isolate 18878B klon 1; assay type: toxicity; details: read-out: Selectivity Index; outline: as §2
[17] = Selectivity index, ratio of CC50 for human HepG2 cells in presence of 1% FBS to MIC for Klebsiella pneumoniae ATCC 13883; assay type: toxicity; details: read-out: Selectivity Index
[18] = Selectivity index, ratio of CC50 for human HepG2 cells in presence of 1% FBS to MIC for Acinetobacter baumannii isolate 07AC-336; assay type: toxicity; details: read-out: Selectivity Index
[19] = Selectivity index, ratio of CC50 for human HepG2 cells in presence of 1% FBS to MIC for Klebsiella pneumoniae isolate M320445; assay type: toxicity; details: read-out: Selectivity Index
[20] = Selectivity index, ratio of CC50 for human HepG2 cells in presence of 1% FBS to MIC for Escherichia coli N11281; assay type: toxicity; details: read-out: Selectivity Index
[21] = tested on: Acinetobacter baumannii; assay: Antibacterial activity against Acinetobacter baumannii ATCC 17978 after 18 hrs by broth microdilution method; assay type: functional; details: ATCC 17978, 18 h; outline: as §1

Row | SMILES | MIC [1] | IC50 [2] | selectivity ratio [3] | MIC [4] | MIC [5] | MIC [6] | MIC [7] | MIC [8] | MIC [9] | MIC [10] | selectivity ratio [11] | selectivity ratio [12] | MIC [13] | MIC [14] | selectivity ratio [15] | selectivity ratio [16] | selectivity ratio [17] | selectivity ratio [18] | selectivity ratio [19] | selectivity ratio [20] | other results
1 | Fc1ccc2c(c1)[I+]c1ccccc1-2 | 18 µM | 60 nM | 2.6 | 36 µM | 18 µM | 0.56 µM | 8.9 µM | 1.1 µM | 4.5 µM | 8.9 µM | 0.66 | 2.6 | 2.2 µM | 18 µM | 105 | 5.3 | 0.16 | 0.66 | 0.16 | 0.08 | MIC [21]: 1.1 µM
2 | COc1ccc2c(c1)-c1ccccc1[I+]2 | > 70 µM | 100 nM | 0.58 | 70 µM | > 70 µM | 18 µM | > 70 µM | 35 µM | 35 µM | 70 µM | > 0.29 | 0.29 | 4.4 µM | > 70 µM | 213 | 0.58 | 0.29 | 0.29 | 0.29 | > 0.29 | MIC [21]: 18 µM
3 | N#Cc1ccc2c(c1)[I+]c1ccccc1-2 | 71 µM | 50 nM | 0.19 | 18 µM | 71 µM | 2.2 µM | 35 µM | 4.4 µM | 18 µM | 8.8 µM | 0.09 | 0.19 | 2.2 µM | 71 µM | 62 | 0.75 | 0.19 | > 0.05 | 0.09 | 0.05 | MIC [21]: 4.4 µM
4 | COc1cccc2c1-c1ccccc1[I+]2 | 70 µM | 170 nM | 0.55 | > 70 µM | > 70 µM | 70 µM | > 70 µM | 70 µM | 70 µM | > 70 µM | > 0.55 | > 0.55 | 8.7 µM | > 70 µM | 225 | 0.55 | > 0.55 | 0.55 | 0.55 | > 0.55 | MIC [21]: 35 µM
5 | Clc1ccc2c(c1)[I+]c1ccccc1-2 | 8.7 µM | 70 nM | 0.51 | 8.7 µM | 4.3 µM | 0.54 µM | 8.7 µM | 0.54 µM | 2.2 µM | 2.2 µM | 0.13 | 0.51 | 1.1 µM | 8.7 µM | 15 | 2 | 0.13 | 0.51 | 0.13 | 0.26 | MIC [21]: 0.54 µM
6 | Clc1ccc2c(c1)-c1ccccc1[I+]2 | 17 µM | 80 nM | 3.7 | 8.7 µM | 17 µM | 4.3 µM | 8.7 µM | 2.2 µM | 4.3 µM | 8.7 µM | 1.9 | 3.7 | 8.7 µM | 17 µM | 194 | 7.5 | 1.9 | 1.9 | 0.47 | 0.93 | MIC [21]: 2.2 µM
